Experimental data reported in ChEMBL document CHEMBL5058577, “EUbOPEN Chemogenomics Library 2 (Multiplex)” (2022).

System: HEK-293T
Test: Multiplex assay against HEK293T
Type: toxicity, cell-based
Conditions: human
Method in brief: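 Cells were classed with CellPathfinder machine-learning gating, first as Hoechst high-intensity objects or normal cells, then (normal cells) as healthy, pyknosed or fragmented nuclei, and finally (pyknosed cells) as mitotic or apoptotic. Staining of live cells at seeding used Hoechst33342, BioTracker Green Microtubule Cytoskeleton Dye, MitoTracker Red and Annexin V Alexa Fluor 680, with imaging on a CQ1 microscope at 37°C and 5% CO2 after compound addition. Tubulin, mitochondrial-mass and membrane-permeability phenotypes are per cents of healthy-nucleus cells.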

[1] = 12 h, 1 µM, compound concentration 1 uM, replicate 1
[2] = 12 h, 1 µM, compound concentration 1 uM, replicate 2
[3] = 12 h, 10 µM, compound concentration 10 uM, replicate 1
[4] = 12 h, 10 µM, compound concentration 10 uM, replicate 2
[5] = 24 h, 1 µM, compound concentration 1 uM, replicate 1
[6] = 24 h, 1 µM, compound concentration 1 uM, replicate 2
[7] = 24 h, 10 µM, compound concentration 10 uM, replicate 1
[8] = 24 h, 10 µM, compound concentration 10 uM, replicate 2
[9] = 48 h, 1 µM, compound concentration 1 uM, replicate 1
[10] = 48 h, 1 µM, compound concentration 1 uM, replicate 2
[11] = 48 h, 10 µM, compound concentration 10 uM, replicate 1
[12] = 48 h, 10 µM, compound concentration 10 uM, replicate 2

## O=c1ccc2ccc(OCCCCN3CCN(c4cccc5sccc45)CC3)cc2[nH]1 [BREXPIPRAZOLE]
[1]
  Population Apoptotic (%): 44%
  Population Fragmented Nuclei (%): 6%
  Population Healthy Nuclei (%): 77%
  Population Hoechst High Intensity Objects (%): 6%
  Population Membrane Permeable-Phenotype (%): 0%
  Population Mitochondria Different-Phenotype (%): 67%
  Population Mitotic Cells (%): 55%
  Population Normal (%): 93%
  Population Pyknosed Nuclei (%): 15%
  Population Tubulin-Different-Phenotype (%): 51%
  Total Cell Count: 392
[2]
  Population Apoptotic (%): 42%
  Population Fragmented Nuclei (%): 5%
  Population Healthy Nuclei (%): 80%
  Population Mitochondria Different-Phenotype (%): 69%
  Population Mitotic Cells (%): 57%
  Population Pyknosed Nuclei (%): 14%
  Population Tubulin-Different-Phenotype (%): 47%
  Total Cell Count: 354
[3]
  Population Apoptotic (%): 82%
  Population Fragmented Nuclei (%): 17%
  Population Healthy Nuclei (%): 43%
  Population Hoechst High Intensity Objects (%): 66%
  Population Membrane Permeable-Phenotype (%): 0%
  Population Mitochondria Different-Phenotype (%): 97%
  Population Mitotic Cells (%): 17%
  Population Normal (%): 33%
  Population Pyknosed Nuclei (%): 38%
  Population Tubulin-Different-Phenotype (%): 81%
  Total Cell Count: 299
[4]
  Population Apoptotic (%): 85%
  Population Fragmented Nuclei (%): 10%
  Population Healthy Nuclei (%): 66%
  Population Hoechst High Intensity Objects (%): 41%
  Population Mitochondria Different-Phenotype (%): 100%
  Population Mitotic Cells (%): 14%
  Population Normal (%): 59%
  Population Pyknosed Nuclei (%): 23%
  Population Tubulin-Different-Phenotype (%): 62%
  Total Cell Count: 200
[5]
  Population Apoptotic (%): 41%
  Population Fragmented Nuclei (%): 10%
  Population Healthy Nuclei (%): 73%
  Population Hoechst High Intensity Objects (%): 8%
  Population Membrane Permeable-Phenotype (%): 0%
  Population Mitochondria Different-Phenotype (%): 51%
  Population Mitotic Cells (%): 58%
  Population Normal (%): 91%
  Population Pyknosed Nuclei (%): 16%
  Population Tubulin-Different-Phenotype (%): 36%
  Total Cell Count: 501
[6]
  Population Apoptotic (%): 42%
  Population Fragmented Nuclei (%): 4%
  Population Healthy Nuclei (%): 87%
  Population Hoechst High Intensity Objects (%): 2%
  Population Mitochondria Different-Phenotype (%): 52%
  Population Mitotic Cells (%): 57%
  Population Normal (%): 97%
  Population Pyknosed Nuclei (%): 7%
  Population Tubulin-Different-Phenotype (%): 35%
  Total Cell Count: 449
[7]
  Population Apoptotic (%): 91%
  Population Fragmented Nuclei (%): 12%
  Population Healthy Nuclei (%): 37%
  Population Hoechst High Intensity Objects (%): 68%
  Population Membrane Permeable-Phenotype (%): 0%
  Population Mitochondria Different-Phenotype (%): 100%
  Population Mitotic Cells (%): 8%
  Population Normal (%): 31%
  Population Pyknosed Nuclei (%): 50%
  Population Tubulin-Different-Phenotype (%): 66%
  Total Cell Count: 284
[8]
  Population Apoptotic (%): 89%
  Population Fragmented Nuclei (%): 10%
  Population Healthy Nuclei (%): 59%
  Population Hoechst High Intensity Objects (%): 46%
  Population Mitochondria Different-Phenotype (%): 98%
  Population Mitotic Cells (%): 10%
  Population Normal (%): 53%
  Population Pyknosed Nuclei (%): 30%
  Population Tubulin-Different-Phenotype (%): 57%
  Total Cell Count: 180
[9]
  Population Apoptotic (%): 49%
  Population Fragmented Nuclei (%): 9%
  Population Healthy Nuclei (%): 80%
  Population Hoechst High Intensity Objects (%): 5%
  Population Membrane Permeable-Phenotype (%): 0%
  Population Mitochondria Different-Phenotype (%): 47%
  Population Mitotic Cells (%): 50%
  Population Normal (%): 94%
  Population Pyknosed Nuclei (%): 10%
  Population Tubulin-Different-Phenotype (%): 28%
  Total Cell Count: 679
[10]
  Population Apoptotic (%): 48%
  Population Fragmented Nuclei (%): 12%
  Population Healthy Nuclei (%): 79%
  Population Hoechst High Intensity Objects (%): 3%
  Population Membrane Permeable-Phenotype (%): 1%
  Population Mitochondria Different-Phenotype (%): 36%
  Population Mitotic Cells (%): 51%
  Population Normal (%): 96%
  Population Pyknosed Nuclei (%): 7%
  Population Tubulin-Different-Phenotype (%): 26%
  Total Cell Count: 644
[11]
  Population Apoptotic (%): 93%
  Population Fragmented Nuclei (%): 19%
  Population Healthy Nuclei (%): 30%
  Population Hoechst High Intensity Objects (%): 67%
  Population Membrane Permeable-Phenotype (%): 0%
  Population Mitochondria Different-Phenotype (%): 96%
  Population Mitotic Cells (%): 6%
  Population Normal (%): 32%
  Population Pyknosed Nuclei (%): 50%
  Population Tubulin-Different-Phenotype (%): 51%
  Total Cell Count: 269
[12]
  Population Apoptotic (%): 89%
  Population Fragmented Nuclei (%): 14%
  Population Healthy Nuclei (%): 50%
  Population Hoechst High Intensity Objects (%): 52%
  Population Mitochondria Different-Phenotype (%): 97%
  Population Mitotic Cells (%): 10%
  Population Normal (%): 47%
  Population Pyknosed Nuclei (%): 34%
  Population Tubulin-Different-Phenotype (%): 82%
  Total Cell Count: 170
